Here are results for 4 molecules from ChEMBL document CHEMBL1145495, “Polyamine effects on antibiotic susceptibility in bacteria” (2007).

Converted amounts (≈) assume the structure as drawn. The source made the active and inactive calls. A value given as a limit tells only on which side of the number the result lay.

Test [1] concerns Pseudomonas aeruginosa. Description: Antibacterial activity against Pseudomonas aeruginosa T15464 after 14 to 16 hrs by broth dilution method. Type of test: functional. In outline: (§1)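 CLSI broth dilution in cation-adjusted Mueller-Hinton broth with serial twofold dilutions, with or without spermine or spermidine added. Overnight cultures were diluted in saline to OD600 0.1–0.12, and about 10^5 CFU were inoculated. Incubation was 14–16 h at 37°C. MIC was confirmed in three independent experiments. E. coli acrA mutants were tested with 1 mM spermine; P. aeruginosa isolates with 1 mM spermine or 20 mM spermidine.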
(Dilution methods test growth across graded concentrations, often in twofold steps.)

Test [2] has as its system Staphylococcus aureus. Description: Antibacterial activity against Staphylococcus aureus N315 after 14 to 16 hrs by broth dilution method. Type of test: functional. In outline:
as §1

Test [3] relates to Escherichia coli. Description: Antibacterial activity against Escherichia coli K12 after 14 to 16 hrs by broth dilution method. The test is classed as functional.
Test [4] relates to Pseudomonas aeruginosa. The test is described as follows: Antibacterial activity against Pseudomonas aeruginosa DK101 containing pAU48 expressing oprD after 14 to 16 hrs by broth dilution method. Type of test: functional.
In test [5] the test system is Escherichia coli. The test is described as follows: Antibacterial activity against Escherichia coli C921-61 after 14 to 16 hrs by broth dilution method. The test is classed as functional.
The subject of test [6] is Pseudomonas aeruginosa. Description: Antibacterial activity against Pseudomonas aeruginosa T2095 after 14 to 16 hrs by broth dilution method. Type of test: functional.
Test [7] concerns Pseudomonas aeruginosa. Description: Antibacterial activity against Pseudomonas aeruginosa T5177 after 14 to 16 hrs by broth dilution method. The test is classed as functional. In outline: as §1
Test [8] deals with Pseudomonas aeruginosa. The test is described as follows: Antibacterial activity against streptomycin and gentamycin-resistant Pseudomonas aeruginosa DK101 containing oprD mutant after 14 to 16 hrs by broth dilution method. The test is classed as functional. In outline: as §1
For test [9], the system named is Staphylococcus aureus. The test is described as follows: Antibacterial activity against Staphylococcus aureus ATCC 3556 after 14 to 16 hrs by broth dilution method. The test is classed as functional.
Test [10] deals with Salmonella typhimurium. The test is described as follows: Antibacterial activity against Salmonella enterica serovar Typhimurium LT2 after 14 to 16 hrs by broth dilution method. The test is classed as functional.
The test system of test [11] is Pseudomonas aeruginosa. The test is described as follows: Antibacterial activity against Pseudomonas aeruginosa PAO1 after 14 to 16 hrs by broth dilution method. Type of test: functional.
For test [12], the system named is Pseudomonas aeruginosa. The test is described as follows: Antibacterial activity against streptomycin-resistant Pseudomonas aeruginosa DK100 after 14 to 16 hrs by broth dilution method. Type of test: functional. In outline: as §1
Test [13] has as its system Pseudomonas aeruginosa. The test is described as follows: Antibacterial activity against Pseudomonas aeruginosa H4563 after 14 to 16 hrs by broth dilution method. The test is classed as functional.
Test [14] relates to Pseudomonas aeruginosa. Description: Antibacterial activity against Pseudomonas aeruginosa M38100B after 14 to 16 hrs by broth dilution method. Type of test: functional.
For test [15], the system named is Pseudomonas aeruginosa. Description: Antibacterial activity against Pseudomonas aeruginosa M38100A after 14 to 16 hrs by broth dilution method. The test is classed as functional.
Test [16] relates to Pseudomonas aeruginosa. The test is described as follows: Antibacterial activity against Pseudomonas aeruginosa M37310 after 14 to 16 hrs by broth dilution method. The test is classed as functional.
The subject of test [17] is Staphylococcus aureus. The test is described as follows: Antibacterial activity against Staphylococcus aureus Mu50 after 14 to 16 hrs by broth dilution method. Type of test: functional.
For test [18], the system named is Escherichia coli. The test is described as follows: Antibacterial activity against Escherichia coli K10 after 14 to 16 hrs by broth dilution method. Type of test: functional.
Test [19] has as its system Pseudomonas aeruginosa. Description: Antibacterial activity against Pseudomonas aeruginosa M22152 after 14 to 16 hrs by broth dilution method. The test is classed as functional. Summed up: as §1
Test [20] concerns Pseudomonas aeruginosa. Description: Antibacterial activity against Pseudomonas aeruginosa F4980 after 14 to 16 hrs by broth dilution method. Type of test: functional. Summed up:
as §1

Test [21] concerns Pseudomonas aeruginosa. The test is described as follows: Antibacterial activity against Pseudomonas aeruginosa T6268 after 14 to 16 hrs by broth dilution method. Type of test: functional.
Test [22] concerns Pseudomonas aeruginosa. Description: Antibacterial activity against Pseudomonas aeruginosa F66336 after 14 to 16 hrs by broth dilution method. The test is classed as functional.
Test [23] relates to Staphylococcus aureus. Description: Antibacterial activity against Staphylococcus aureus N315 at 20 ug/ml after 12 hrs by time kill assay. Type of test: functional, organism-based. Summed up:
(§2)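 Time-kill: overnight MH broth cultures were diluted in saline to OD600 0.08–0.12, and 1 x 10^5 to 5 x 10^5 CFU went into 1 ml MH broth with or without antibiotic and/or 1 mM spermine. Static incubation at 37°C. Timed 100 µl aliquots were plated on LB neat or after 10-fold dilutions, and colonies counted after 18–24 h at 37°C.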

For test [24], the system named is Staphylococcus aureus. Description: Antibacterial activity against Staphylococcus aureus Mu50 at 20 ug/ml after 12 hrs by time kill assay. Type of test: functional, organism-based. Summed up: as §2
For test [25], the system named is Staphylococcus aureus. The test is described as follows: Antibacterial activity against Staphylococcus aureus Mu50 assessed as inhibition of bacterial population at greater than 512 ug/ml after 48 hrs. Type of test: functional, organism-based.
For test [26], the system named is Staphylococcus aureus. The test is described as follows: Antibacterial activity against Staphylococcus aureus Mu50 assessed as inhibition of bacterial population at 128 ug/ml after 48 hrs. The test is classed as functional, organism-based.
Test [27] deals with Escherichia coli. The test is described as follows: Antibacterial activity against Escherichia coli N818 delta acrA mutant assessed as inhibition of AcrAB efflux pump after 14 to 16 hrs by broth dilution method. The test is classed as functional. In outline: as §1
The test system of test [28] is Escherichia coli. Description: Antibacterial activity against Escherichia coli N43 acrA mutant assessed as inhibition of AcrAB efflux pump after 14 to 16 hrs by broth dilution method. Type of test: functional. Summed up: as §1
The test system of test [29] is Pseudomonas aeruginosa. The test is described as follows: Antibacterial activity against Pseudomonas aeruginosa PAO1 assessed as inhibition of bacterial population at 64 ug/ml after 48 hrs. The test is classed as functional, organism-based. Summed up:
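Population analysis: overnight 37°C cultures adjusted to 1 x 10^8 to 5 x 10^8 CFU/ml, diluted, 100 µl spread on LB plates with twofold serial dilutions of antibiotic with or without 1 mM spermine, plus LB alone; colonies counted after 48 h at 37°C; triplicate experiments.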

Test [30] concerns Escherichia coli. Description: Antibacterial activity against Escherichia coli W4573 assessed as inhibition of AcrAB efflux pump after 14 to 16 hrs by broth dilution method. The test is classed as functional.
The test system of test [31] is Escherichia coli. Description: Antibacterial activity against Escherichia coli K12 at upto 16 mM after 14 to 16 hrs by broth dilution method. The test is classed as functional, organism-based.
For test [32], the system named is Salmonella typhimurium. Description: Antibacterial activity against Salmonella enterica serovar Typhimurium LT2 at upto 16 mM after 14 to 16 hrs by broth dilution method. The settings on record: Salmonella enterica subsp. enterica serovar Typhimurium. Type of test: functional, organism-based.
Test [33] relates to Escherichia coli. The test is described as follows: Antibacterial activity against Escherichia coli C921-61 at upto 16 mM after 14 to 16 hrs by broth dilution method. Type of test: functional, organism-based.
The test system of test [34] is Staphylococcus aureus. Description: Antibacterial activity against Staphylococcus aureus Mu50 at upto 16 mM after 14 to 16 hrs by broth dilution method. The test is classed as functional, organism-based.
The test system of test [35] is Escherichia coli. Description: Antibacterial activity against Escherichia coli K10 at upto 16 mM after 14 to 16 hrs by broth dilution method. Type of test: functional, organism-based.
Test [36] relates to Staphylococcus aureus. Description: Antibacterial activity against Staphylococcus aureus N315 at upto 16 mM after 14 to 16 hrs by broth dilution method. Type of test: functional, organism-based.
The subject of test [37] is Staphylococcus aureus. Description: Antibacterial activity against Staphylococcus aureus ATCC 3556 at upto 16 mM after 14 to 16 hrs by broth dilution method. The test is classed as functional, organism-based.

One may read the MIC as the smallest concentration in the dilution series that meets the test's criterion for growth inhibition. Take POLYMYXIN B: the MIC in test [1] is 0.5 µg/mL; in test [2], 64 µg/mL; in test [3], 0.25 µg/mL; in test [4], 0.5 µg/mL; in test [5] it was 0.5 µg/mL; in [6], 0.125 µg/mL. Moreover, the MIC in test [7] was 0.5 µg/mL; in test [8], 0.5 µg/mL; in [9] it was 64 µg/mL; in test [10] (Salmonella enterica subsp. enterica serovar Typhimurium) it was 0.5 µg/mL; in test [11], 1 µg/mL; in test [12], 0.5 µg/mL. Moreover, the MIC in [13] was 0.125 µg/mL; in test [14], 16 µg/mL; in test [15] it was less than 0.06 µg/mL; in [16], 0.125 µg/mL; in [17] it was 128 µg/mL; in test [18], 0.5 µg/mL. Besides, the MIC in [19] was found to be 0.5 µg/mL; in test [20] it was 0.25 µg/mL; in [21], 1 µg/mL; in test [22], 0.125 µg/mL.

`Cc1onc(-c2ccccc2)c1C(=O)N[C@@H]1C(=O)N2[C@@H]1SC(C)(C)[C@@H]2C(=O)O` [OXACILLIN]: the outcome in test [23], in [24] and in [26] was inactive. Further, the minimal inhibitory concentration (MIC) in test [2] came out at 16 µg/mL (≈ 39.9 µM); in [3], 512 µg/mL (≈ 1280 µM); in test [5] it was 512 µg/mL (≈ 1280 µM); in test [9], 0.12 µg/mL (≈ 0.299 µM); in test [10], 256 µg/mL (≈ 638 µM); in [17], 512 µg/mL (≈ 1280 µM). In [25], the outcome was Active.

`CC1(C)S[C@@H]2[C@H](NC(=O)C(C(=O)O)c3ccccc3)C(=O)N2[C@H]1C(=O)O` (stereo not given in full) [CARBENICILLIN]: the MIC in [1] was more than 1020 µg/mL; in test [2], 32 µg/mL (≈ 84.6 µM); in test [3], 16 µg/mL (≈ 42.3 µM); in test [4] it was 64 µg/mL (≈ 169 µM); in test [5], 16 µg/mL (≈ 42.3 µM); in [6] it was 256 µg/mL (≈ 677 µM). The MIC in [7] was more than 1020 µg/mL; in [27], 2 µg/mL (≈ 5.29 µM); in [8] it was 64 µg/mL (≈ 169 µM); in test [9], 1 µg/mL (≈ 2.64 µM); in test [28] it was 4 µg/mL (≈ 10.6 µM); in test [10], 8 µg/mL (≈ 21.1 µM). Further, the minimal inhibitory concentration (MIC) in test [11] is 64 µg/mL (≈ 169 µM); in test [12], 64 µg/mL (≈ 169 µM); in test [13], more than 1020 µg/mL; in test [14] it was 1020 µg/mL (≈ 2710 µM); in test [15], 16 µg/mL (≈ 42.3 µM); in [16] it was 1020 µg/mL (≈ 2710 µM). Also, the MIC in test [17] was not below 512 µg/mL; in test [18], 32 µg/mL (≈ 84.6 µM); in test [19] it was more than 1020 µg/mL; in test [20], 256 µg/mL (≈ 677 µM); in [21] it was 16 µg/mL (≈ 42.3 µM); in test [30] it was 16 µg/mL (≈ 42.3 µM). Moreover, the lowest concentration to inhibit growth in test [22] (MIC) was 256 µg/mL (≈ 677 µM). The result in [29] was Active.

Take `NCCCCNCCCN`: the outcome in test [31], in test [32], in [33], in test [34], in test [35] and in test [36] was inactive. Moreover, the result in test [37] was inactive.
